Target: T1, recombinant mouse Nape-pld (Mus musculus, UniProt Q8BH82)
T1 sequence (Q8BH82 1-396): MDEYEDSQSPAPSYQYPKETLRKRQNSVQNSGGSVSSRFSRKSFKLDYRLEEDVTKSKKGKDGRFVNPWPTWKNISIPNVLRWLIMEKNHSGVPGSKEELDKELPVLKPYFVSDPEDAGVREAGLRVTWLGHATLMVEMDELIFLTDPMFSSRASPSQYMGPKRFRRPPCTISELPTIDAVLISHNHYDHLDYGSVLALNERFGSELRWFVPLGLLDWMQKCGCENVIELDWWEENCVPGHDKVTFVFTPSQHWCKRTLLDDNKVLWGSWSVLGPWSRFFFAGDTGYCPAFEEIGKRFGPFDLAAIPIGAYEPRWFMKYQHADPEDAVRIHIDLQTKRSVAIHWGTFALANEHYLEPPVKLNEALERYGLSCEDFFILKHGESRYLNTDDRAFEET
Assay: VU534 competition assays with compounds known to bind Nape-pld
Format: biochemical
Conditions: for Effect on Nape-pld activity (compound alone): in presence of 0.4% NOG, 100 μM PE, 1 mM DCA
Summary of the method: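 Enzyme (final 0.4 μg, 50 mM Tris, 0.4% N-octylglucoside) was preincubated with vehicle or a competitor for 30 min: dioleoyl-PE 100 μM, deoxycholic acid 1 mM, bithionol 3 μM or LEI-401 30 μM. Alternatively, 15 μM of an analog was used for 5 min. Graded test compound followed for 60 min, then flame-NAPE (0.5 μM) plus N-oleoyl-PE (9.5 μM). The 5-min fluorescence change was normalized to vehicle, 0 μM.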

Row | Compound | Effect on Nape-pld activity (compound alone) | Effect on ability of 5 μM VU534 to activate Nape-pld (graded concentrations of LEI-401 or VU233, flame-NAPE (Figure S5))
1 | CCCCCCCC/C=C\CCCCCCCC(=O)OC[C@H](COP(=O)(O)OCCN)OC(=O)CCCCCCC/C=C\CCCCCCCC [PE, dioleoylphosphatidylethanolamine] | slight, but nonsignificant trend for inhibition | –
2 | O=C(NCC1CC1)c1cc(N2CC[C@H](O)C2)nc(N2CCC[C@@H](c3ccccc3)C2)n1 [LEI-401] | – | reduced the ability of 5 μM VU534 to activate Nape-pld in a concentration-dependent manner
3 | C[C@H](CCC(=O)O)[C@H]1CC[C@H]2[C@@H]3CC[C@@H]4C[C@H](O)CC[C@]4(C)[C@H]3C[C@H](O)[C@]12C [DCA, deoxycholic acid] | slight, but nonsignificant trend for inhibition | –

— publication PMC10443532 (ACS Chemical Biology, 2023)
